39 compounds from ChEMBL document CHEMBL1122471, “1,3-Diaryltriazenes: a new class of anorectic agents” (1983) can be followed below.

Some results are limits rather than exact numbers.

One assay concerns Rattus norvegicus. Put plainly: Percentage of body weight reduction in male Sprague-Dawley rats at 25 mg/kg. In kind it is functional.
Conditions: not given
The essentials:
(§1)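 Individually housed male CD Sprague-Dawley rats trained to eat their ration within 5 h were dosed orally once daily for 5 days, 10 vehicle controls and 10 treated. Body weight was taken daily before dosing. Reduction from concurrent controls was scored in bands: 16-30%, 31-45%, 46-60%, ≥61%.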
`CC(C)C(=O)N(N=Nc1cc(C(F)(F)F)ccc1C#N)c1cc(C(F)(F)F)ccc1C#N` registered a Body weight reduction greater than 61%. On to `CCCC(=O)N(N=Nc1cc(C(F)(F)F)ccc1C#N)c1cc(C(F)(F)F)ccc1C#N`, for which the Body weight reduction is on record as greater than 61%.

The next assay deals with Rattus norvegicus. Put plainly: Percentage of body weight reduction in male Sprague-Dawley rats at 30 mg/kg.
Conditions: not given
In kind it is functional. The method, boiled down:
as §1
In turn, `CN(N=Nc1cc(C(F)(F)F)ccc1C#N)c1cc(C(F)(F)F)ccc1C#N` yielded a Body weight reduction of less than 15%.

The next assay has as its system Rattus norvegicus. Put plainly: Percentage of body weight reduction in male Sprague-Dawley rats at 50 mg/kg. In kind it is functional.
Conditions: not given
The method, boiled down: as §1
Compound `CC(=O)N(N=Nc1cc(C(F)(F)F)ccc1C#N)c1cc(C(F)(F)F)ccc1C#N` showed a Body weight reduction greater than 61%. The compound `Cc1ccc(C#N)c(N=NNc2cc(C)ccc2C#N)c1` showed a Body weight reduction of less than 15%.

Turning to `Clc1ccccc1N=NNc1ccccc1Cl`, the Body weight reduction was less than 15%. `N#Cc1ccc(C(F)(F)F)cc1N=NN(C(=O)CCl)c1cc(C(F)(F)F)ccc1C#N` displayed a Body weight reduction of less than 15%. `Clc1cccc(Cl)c1N=NNc1c(Cl)cccc1Cl` gave a Body weight reduction of less than 15%. Consider `N#Cc1ccc(C(F)(F)F)cc1N=NN(C(=O)c1ccccc1)c1cc(C(F)(F)F)ccc1C#N`, for which the Body weight reduction was less than 15%.

In turn, `FC(F)(F)c1cccc(N=NNc2cccc(C(F)(F)F)c2)c1` had a Body weight reduction of less than 15%. `CC(=O)N(N=Nc1cccc(C(F)(F)F)c1)c1cc(C(F)(F)F)ccc1C#N` gave a Body weight reduction of less than 15%. Take `FC(F)(F)c1ccc(N=NNc2ccc(C(F)(F)F)cc2)cc1`: the Body weight reduction is less than 15%. Regarding `CC(=O)N(N=Nc1c(Cl)cccc1Cl)c1cc(C(F)(F)F)ccc1C#N`, the Body weight reduction is given as less than 15%. `N#Cc1ccc(C(F)(F)F)cc1N=NNc1cccc(C(F)(F)F)c1` returned a Body weight reduction of less than 15%. `COC(=O)c1ccc(C(F)(F)F)cc1N=NNc1cc(C(F)(F)F)ccc1C(=O)OC` displayed a Body weight reduction of less than 15%. Compound `FC(F)(F)c1ccc(Cl)c(N=NNc2cc(C(F)(F)F)ccc2Cl)c1` came in with a Body weight reduction of less than 15%. The compound `CC(=O)N(N=Nc1ccccc1)c1ccccc1` yielded a Body weight reduction greater than 61%. `FC(F)(F)c1ccc(Br)c(N=NNc2cc(C(F)(F)F)ccc2Br)c1`: the Body weight reduction is reported as less than 15%. Consider `CCOC(=O)N(N=Nc1cc(C(F)(F)F)ccc1C#N)c1cc(C(F)(F)F)ccc1C#N`, for which the Body weight reduction is listed as greater than 61%.

Regarding `CCOC(=O)NC(=O)N(N=Nc1cc(C(F)(F)F)ccc1C#N)c1cc(C(F)(F)F)ccc1C#N`, the Body weight reduction is greater than 61%.

For the next assay, the system named is Rattus norvegicus. Put plainly: Percentage of body weight reduction in male Sprague-Dawley rats at 50 mg/kg;.
Conditions: not given
The class given is functional. The method, boiled down: as §1
Take `N#Cc1ccccc1N=NNc1ccccc1C#N`: the Body weight reduction was less than 15%.

For a further assay, the system named is Rattus norvegicus. Put plainly: Percentage of body weight reduction in male Sprague-Dawley rats at 50 mg/kg; 31-45% reduction from controls.
Conditions: not given
The class given is functional. The method, boiled down: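 Individually housed male CD Sprague-Dawley rats trained to eat their ration within 5 h were dosed orally once daily for 5 days, 10 vehicle controls and 10 treated. Body weight was taken daily before dosing.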
The compound `CCCNC(=O)N(N=Nc1cc(C(F)(F)F)ccc1C#N)c1cc(C(F)(F)F)ccc1C#N` yielded a Body weight reduction of 31%. On the same count and under the same terms, then `CN(N=Nc1ccccc1)c1ccccc1`, with 31%; and `FC(F)(F)c1ccccc1N=NNc1ccccc1C(F)(F)F`, with 31%. Turning to `N#Cc1cc(C(F)(F)F)ccc1N=NNc1ccc(C(F)(F)F)cc1C#N`, the Body weight reduction is listed as 31%. `N#Cc1ccc(Cl)cc1N=NNc1cc(Cl)ccc1C#N` registered a Body weight reduction of 31%.

Another assay deals with Rattus norvegicus. Kind of assay: Percentage of body weight reduction in male Sprague-Dawley rats at 50 mg/kg; 46-60% reduction from controls. The following applies: dose 25 mg/kg; in the assay text read “at 25 mg/kg” for “at 50 mg/kg”. In kind it is functional. The method, boiled down: as §1
`CNC(=O)N(N=Nc1cc(C(F)(F)F)ccc1C#N)c1cc(C(F)(F)F)ccc1C#N`: the Body weight reduction came to 46%.

The assay is the same for the next values; noted with them: dose 50 mg/kg.
As to `CCCCC(=O)N(N=Nc1cc(C(F)(F)F)ccc1C#N)c1cc(C(F)(F)F)ccc1C#N`, the Body weight reduction amounted to 46%. Compound `N#Cc1ccc(C(F)(F)F)cc1NN=Nc1c(Cl)cccc1Cl` returned a Body weight reduction of 46%. Turning to `N#Cc1ccc(C(F)(F)F)cc1N=NN(C(=O)Nc1ccccc1)c1cc(C(F)(F)F)ccc1C#N`, the Body weight reduction came out at 46%. In the case of `COc1ccccc1N=NNc1ccccc1OC`, the Body weight reduction stood at 46%.

The compound `CCC(=O)N(N=Nc1cc(C(F)(F)F)ccc1C#N)c1cc(C(F)(F)F)ccc1C#N` came in with a Body weight reduction of 46%. `CC(=O)N(N=Nc1ccc(C(F)(F)F)cc1C#N)c1ccc(C(F)(F)F)cc1` gave a Body weight reduction of 46%. `COC(=O)CC(=O)N(N=Nc1cc(C(F)(F)F)ccc1C#N)c1cc(C(F)(F)F)ccc1C#N` displayed a Body weight reduction of 46%. Regarding `Clc1ccc(N=NNc2ccc(Cl)cc2)cc1`, the Body weight reduction is on record as 46%.

The subject of a further assay is Rattus norvegicus. Kind of assay: Percentage of body weight reduction in male Sprague-Dawley rats at 50 mg/kg; […] reduction from controls. In kind it is functional.
Conditions: not given
The essentials:
as §1
In turn, `N#Cc1ccc(C(F)(F)F)cc1NN=Nc1cc(C(F)(F)F)ccc1C(=O)O` yielded a Body weight reduction of 16%. In turn, `N#Cc1ccc(C(F)(F)F)cc1N=NNc1ccc(C(=O)O)cc1` came in with a Body weight reduction of 16%. Still for that read-out and setting: to `N#Cc1ccc(C(F)(F)F)cc1NN=Nc1ccccc1` belongs 16%.

The subject of the next assay is Rattus norvegicus. Kind of assay: Percentage of body weight reduction in male Sprague-Dawley rats at 25 mg/kg; 31-45% reduction from controls.
Conditions: not given
In turn, `Clc1cccc(N=NNc2cccc(Cl)c2Cl)c1Cl` gave a Body weight reduction of 31%.
